The source of these data is ChEMBL document CHEMBL2016441, “Discovery and structural development of small molecules that enhance transport activity of bile salt export pump mutant associated with progressive familial intrahepatic cholestasis type 2” (Bioorg Med Chem, 2012).

In series [1] the target is T1, Bile salt export pump (Homo sapiens, UniProt O95342, E297G). Kind of series: Restoration of human BSEP E297G mutant trafficking to cell membrane in MDCK2 cells co-expressing NTCP assessed as accumulation of [3H]taurocholate at 100 uM preincubated for 24 hrs prior incubation with [3H]taurocholate measured after 2 hrs by liquid scintillation counting. Format: cell membranes. To be noted: mdck2, 2 h.

In series [2] the target is T1, Bile salt export pump. Kind of series: Restoration of human BSEP E297G mutant trafficking to cell membrane in MDCK2 cells co-expressing NTCP assessed as accumulation of [3H]taurocholate at 10 uM preincubated for 24 hrs prior incubation with [3H]taurocholate measured after 2 hrs by liquid scintillation counting. It counts as cell membranes. As to conditions: mdck2, 2 h; call rule not given here. The method, boiled down:
(§1)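 Human WT or E297G BSEP delivered by recombinant adenovirus (50 MOI) into MDCK II cells on 24-well plates, 1 day after seeding. GFP adenovirus serves as control. Compounds added 24 h post-infection for 24 h. Cells washed with Krebs–Henseleit buffer pH 7.4, then incubated with [3H]TC for 2 h and washed with ice-cold buffer. Lysed in 2 N HCl, neutralized with NaOH, counted by scintillation. Read-out is the BSEP/GFP accumulation ratio.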

For series [3], the target named is T1, Bile salt export pump. Kind of series: Restoration of human BSEP E297G mutant trafficking to cell membrane in MDCK2 cells co-expressing NTCP assessed as increase in [3H]taurocholate transport measuring apparent efflux clearance across the apical membrane at 1 mM preincubated for 24 hrs prior incubation with [3H]taurocholate measured after 2 hrs by transcellular transport assay relative to control. It counts as cell-based. As to conditions: mdck2, 2 h, 1000 µM. The procedure, abridged:
(§2)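 MDCK II cells grown 2 days on Transwell inserts, then infected with E297G BSEP or GFP adenovirus (50 MOI). Compounds added 24 h later for 24 h. [3H]TC added basally. PS_apical is the steady-state transcellular rate over 2 h divided by the cellular [3H]TC concentration at 2 h. Mean ± SE of triplicates.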

The target in series [4] is Bile salt export pump (Homo sapiens, UniProt O95342). Kind of series: Restoration of wild type human BSEP trafficking to cell membrane in MDCK2 cells co-expressing NTCP assessed as decrease in [3H]taurocholate accumulation at 10 to 100 uM preincubated for 24 hrs prior incubation with [3H]taurocholate measured after 2 hrs by liquid scintillation counting. Format: cell membranes. To be noted: mdck2, 2 h. The method, boiled down:
as §1

Series [5] concerns the target T1, Bile salt export pump. Kind of series: Restoration of human BSEP E297G mutant trafficking to cell membrane in MDCK2 cells co-expressing NTCP assessed as decrease in [3H]taurocholate accumulation preincubated for 24 hrs prior incubation with [3H]taurocholate measured after 2 hrs by liquid scintillation counting. To be noted: mdck2, 2 h. Format: cell membranes. The method, boiled down:
as §1

The target of series [6] is T1, Bile salt export pump. Kind of series: Restoration of human BSEP E297G mutant trafficking to cell membrane in MDCK2 cells co-expressing NTCP assessed as increase in [3H]taurocholate transport measuring apparent efflux clearance across the apical membrane at 10 uM preincubated for 24 hrs prior incubation with [3H]taurocholate measured after 2 hrs by transcellular transport assay relative to control. Format: cell-based. To be noted: mdck2, 2 h. The method, boiled down: as §2

T1 sequence (O95342 whole entry E297G): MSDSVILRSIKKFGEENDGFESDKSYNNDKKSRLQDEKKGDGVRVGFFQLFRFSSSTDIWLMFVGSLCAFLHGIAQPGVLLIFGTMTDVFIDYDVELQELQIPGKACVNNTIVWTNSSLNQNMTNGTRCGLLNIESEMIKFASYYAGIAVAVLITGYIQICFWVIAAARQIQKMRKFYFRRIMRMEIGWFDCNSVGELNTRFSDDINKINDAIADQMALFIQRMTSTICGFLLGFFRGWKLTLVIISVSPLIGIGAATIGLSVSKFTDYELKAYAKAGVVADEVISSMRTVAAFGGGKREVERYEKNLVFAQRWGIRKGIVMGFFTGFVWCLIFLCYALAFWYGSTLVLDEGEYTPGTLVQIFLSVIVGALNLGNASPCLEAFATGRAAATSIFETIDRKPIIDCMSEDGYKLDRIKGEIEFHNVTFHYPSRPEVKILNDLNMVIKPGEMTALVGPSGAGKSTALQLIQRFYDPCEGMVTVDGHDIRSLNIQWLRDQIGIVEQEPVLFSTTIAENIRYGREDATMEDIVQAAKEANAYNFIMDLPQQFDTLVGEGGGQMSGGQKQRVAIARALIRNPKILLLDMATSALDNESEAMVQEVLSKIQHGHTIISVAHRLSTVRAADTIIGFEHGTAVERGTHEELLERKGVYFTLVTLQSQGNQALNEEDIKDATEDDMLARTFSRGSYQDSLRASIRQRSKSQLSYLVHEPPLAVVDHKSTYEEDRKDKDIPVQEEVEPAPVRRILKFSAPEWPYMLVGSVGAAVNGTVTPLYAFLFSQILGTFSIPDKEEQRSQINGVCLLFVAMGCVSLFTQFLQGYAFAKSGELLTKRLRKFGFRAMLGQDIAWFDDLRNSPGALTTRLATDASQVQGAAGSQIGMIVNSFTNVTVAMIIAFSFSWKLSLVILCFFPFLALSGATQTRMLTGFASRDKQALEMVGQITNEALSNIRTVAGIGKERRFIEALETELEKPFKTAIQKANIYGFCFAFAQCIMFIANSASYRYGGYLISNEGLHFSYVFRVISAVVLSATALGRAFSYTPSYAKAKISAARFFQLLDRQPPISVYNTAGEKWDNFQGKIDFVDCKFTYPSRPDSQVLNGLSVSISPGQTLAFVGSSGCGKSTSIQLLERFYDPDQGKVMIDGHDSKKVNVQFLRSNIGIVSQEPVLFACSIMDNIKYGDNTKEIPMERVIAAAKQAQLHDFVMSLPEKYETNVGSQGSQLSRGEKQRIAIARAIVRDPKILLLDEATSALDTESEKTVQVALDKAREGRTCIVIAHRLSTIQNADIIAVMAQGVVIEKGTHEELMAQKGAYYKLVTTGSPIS
Bile salt export pump (Homo sapiens, UniProt O95342), sequence (O95342 whole entry): as the sequence (O95342 whole entry E297G) above, with G297E counted along it

Consider `C[C@H](CCC(=O)NCC(=O)O)[C@H]1CC[C@H]2[C@@H]3[C@H](O)C[C@@H]4C[C@H](O)CC[C@]4(C)[C@H]3C[C@H](O)[C@]12C` [GLYCOCHOLIC ACID], for which the Activity on Bile salt export pump [1] is 108%.
For `CC(C)c1onc(-c2ccccc2)c1COc1ccc(C(=O)N(Cc2ccccc2)c2cccc(C(=O)O)c2)c(Cl)c1`, on Bile salt export pump [2], the Activity is 64%.
Turning to `O=C(O)CCCc1ccccc1`, on Bile salt export pump [3], the “fold change (FC)” value came to 3.
In the case of `C[C@H](CCC(=O)O)[C@H]1CC[C@H]2[C@@H]3[C@H](O)C[C@@H]4C[C@H](O)CC[C@]4(C)[C@H]3C[C@H](O)[C@]12C` [CHOLIC ACID], the Activity at Bile salt export pump [2] is listed as 73%; on Bile salt export pump [1] it was 40%; at Bile salt export pump [4], “Active”.
Consider `CC(C)c1onc(-c2c(Cl)cccc2Cl)c1COc1ccc(C(=O)N(c2cccc(C(=O)O)c2)c2cccc3ccccc23)c(Cl)c1`, for which the Activity on Bile salt export pump [2] turned out to be 59%.
Take `C[C@H](CCC(=O)O)[C@H]1CC[C@H]2[C@@H]3[C@@H](O)C[C@@H]4C[C@H](O)CC[C@]4(C)[C@H]3CC[C@]12C` [URSODIOL]: the figures for the Activity at Bile salt export pump [2] and at Bile salt export pump [1] were 76% and 43%, respectively.
Turning to `CC(C)c1onc(-c2c(Cl)cccc2Cl)c1COc1ccc(C(=O)N(Cc2ccccc2)c2ccc(C(=O)O)cc2)c(Cl)c1`, on Bile salt export pump [2], the Activity stood at 35%.
On the same count and under the same terms, for `CCCCN(C(=O)c1ccc(OCc2c(-c3c(Cl)cccc3Cl)noc2C(C)C)cc1Cl)c1cccc(C(=O)O)c1` the value was 49%; for `CC(C)c1onc(-c2c(Cl)cccc2Cl)c1COc1ccc(C(=O)N(Cc2ccccc2)c2ccccc2C(=O)O)c(Cl)c1`, 80%; for `CC(C)c1onc(-c2c(Cl)cccc2Cl)c1COc1ccc(C(=O)N(c2cccc(C(=O)O)c2)c2ccc3ccccc3c2)c(Cl)c1`, 70%.
For the molecule `Cc1cccc(C)c1-c1noc(C(C)C)c1COc1ccc(C(=O)N(Cc2ccccc2)c2cccc(C(=O)O)c2)c(Cl)c1`, the Activity on Bile salt export pump [2] is given as 93%.
For `CC(C)c1onc(-c2c(Cl)cccc2Cl)c1COc1ccc(/C=C/c2cccc(C(=O)O)c2)c(Cl)c1`, the Activity is 33% at Bile salt export pump [2] and “Dose-dependent effect” at Bile salt export pump [5].
On to `CC(C)c1onc(-c2c(Cl)cccc2Cl)c1COc1ccc(C(=O)N(C)c2cccc(C(=O)O)c2)c(Cl)c1`, for which the Activity at Bile salt export pump [2] came to 66%.
Turning to `CC(C)c1onc(-c2c(Cl)cccc2Cl)c1COc1ccc(C(=O)N(Cc2ccccc2)c2cccc(C(=O)O)c2)c(Cl)c1`, at Bile salt export pump [6], the “fold change (FC)” value stood at 7. Moreover, the Activity on Bile salt export pump [2] is 31%; at Bile salt export pump [5], “Dose-dependent effect”.
With `C[C@H](CCC(=O)O)[C@H]1CC[C@H]2[C@@H]3[C@H](O)C[C@@H]4C[C@H](O)CC[C@]4(C)[C@H]3CC[C@]12C` [CHENODIOL], the figures for the Activity on Bile salt export pump [2] and on Bile salt export pump [1] were 50% and 46%, respectively.
As to `CC(C)c1onc(-c2c(Cl)cccc2Cl)c1COc1ccc(C(=O)Nc2cccc(C(=O)O)c2)c(Cl)c1`, the Activity at Bile salt export pump [2] is 111%.
Take `C[C@H](CCC(=O)O)[C@H]1CC[C@H]2[C@@H]3CC[C@@H]4C[C@H](O)CC[C@]4(C)[C@H]3C[C@H](O)[C@]12C` [DEOXYCHOLIC ACID]: the Activity at Bile salt export pump [1] worked out at 65%.
Regarding `CC(C)c1onc(-c2c(Cl)cccc2Cl)c1COc1ccc(C(=O)N(Cc2ccccc2)c2cccc(C(=O)O)c2)cc1`, the Activity on Bile salt export pump [2] is given as 85%.
Regarding `CC(C)c1onc(-c2c(Cl)cccc2Cl)c1COc1ccc(C(=O)N(CCc2ccccc2)c2cccc(C(=O)O)c2)c(Cl)c1`, the Activity at Bile salt export pump [2] turned out to be 53%.
Turning to `COC(=O)c1cccc(N(Cc2ccccc2)C(=O)c2ccc(OCc3c(-c4c(Cl)cccc4Cl)noc3C(C)C)cc2Cl)c1`, the Activity at Bile salt export pump [2] is recorded as 93%.
